Consider 167 variants from the RNAGym collection of RNA variant scans (doi:10.1126/science.aae0568).

This sample holds only a part of the variants without activity.

To fix the notation:
B1: tRNA (parent)
chain: GUUCCGUUGGCGUAAUGGUAACGCGUCUCCCUCCUAAGGAGAAGACUGCGGGUUCGAGUCCCGUACGGAACG

The variants in the series derive from B1. The series can be described thus: yeast fitness relative to wild type (ratio to wild type); higher = fitter; tRNA-Arg(CCU), competitive growth, 37 C, YPD. The gist of the method:
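Changes in genotype frequencies gave Darwinian fitness relative to wild type. Frequencies were read by 100-nucleotide paired-end sequencing of gene amplicons before and after pooled Saccharomyces cerevisiae strains, carrying tRNA-Arg(CCU) gene variants at the native locus, were competed in YPD at 37°C for 24 hours in six replicates. A genotype was kept only with ≥ 100 starting reads, and estimates < 0.5 were set to 0.5.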
For U13C A45U, the yeast fitness was 0.929. In the case of U13C A45C, the yeast fitness was determined as 0.853. On to U13A G18A, for which the yeast fitness came out at 0.705. Regarding U13A U32C G67A A70G, the yeast fitness was 0.547. Turning to U13A C22G C24A C46G C55U C61A, the yeast fitness is ≤ 0.5. Turning to G12C G39A A57U, the yeast fitness was ≤ 0.5.

U13A C62G C66A: the yeast fitness was ≤ 0.5. With U13A A21C C24A G25C C66G the figure was 0.512; with U13A A15G A65G, 0.877; with G12C G25U G44C, ≤ 0.5. G12C C27U G58C A69C: the yeast fitness is 0.657. With U13A C22U C66U, the yeast fitness came to 0.534. Consider U13A C22A C46U, for which the yeast fitness amounted to 0.633. With G12C U13C U16A, the yeast fitness turned out to be 0.704. For the variant U13A A15G C22G U28A, the yeast fitness was determined as 0.619. With G12C G56A the figure was 0.838. Consider G12C G56C, for which the yeast fitness was found to be 0.694. Turning to U13A C30G, the yeast fitness is 0.584.

In the case of U13A C30U, the yeast fitness was determined as 0.802.

Turning to U13C A20G G39A G48C, the yeast fitness is ≤ 0.5.

Take U13A U16A A43C: the yeast fitness is 0.564. With U13C A20U G39C A43C C49A U53A, the yeast fitness was ≤ 0.5.

As to U13A A20G C24U U59C, the yeast fitness was ≤ 0.5. Regarding G12U C33U C34G, the yeast fitness was ≤ 0.5.

With U13A A69U, the yeast fitness was determined as 0.984.

For U13A C33G A40G C60A, the yeast fitness is ≤ 0.5. For the variant U13A U26G C27A G39C A42G G51C, the yeast fitness was ≤ 0.5. With G12C C29U G58U C61U the figure was ≤ 0.5; with G12C C30U C34U A42G A57C, ≤ 0.5; with U13A G58A, 1.06.

On to G12C C33U U47C G48A G58A, for which the yeast fitness was ≤ 0.5.

For U13A G50C U59A, the yeast fitness was found to be 0.594.

For the variant U13C A37U, the yeast fitness is 0.543. For the variant U13A A20G G41A G51C G67C, the yeast fitness is ≤ 0.5.

Regarding U13A C27A C61U C66U, the yeast fitness was ≤ 0.5. U13A A42C C66U: the yeast fitness is 0.76. Under U13A A14C C22A C31A A37G C55U A57G stands ≤ 0.5; under G12C G48A C66U, 0.784; under U13A G41A, 0.714. For U13A U47A C60A A69C, the yeast fitness was 0.525. As for U13A C22A A36U A65G, the yeast fitness is ≤ 0.5.

In the case of U13A U28A C30G C46U G56C, the yeast fitness is ≤ 0.5. Under U13A G23A A36C G38A C60G C62G stands 0.557; under G12C G17A, 0.673.

For the variant U13A A42C, the yeast fitness is 1.05. With U13A A42G, the yeast fitness amounted to 0.851. For G12C C34A G44A C46U G68A, the yeast fitness was ≤ 0.5. With U13C A20G C49A U59C C62U A65U A70C, the yeast fitness was 0.53. Regarding G12C U32G C33G, the yeast fitness was 0.543. With U13A C24U U59C G67A, the yeast fitness is ≤ 0.5. In the case of U13C A36U U64C, the yeast fitness is ≤ 0.5. Take U13A U53A: the yeast fitness is 0.59.

With G12C G25A C49U, the yeast fitness is 0.67.

G12C G25A C33G A37G A40C C49G G67C: the yeast fitness is ≤ 0.5.

On to U13A A40G U47G G63C, for which the yeast fitness was 0.535. With U13A C29U C31U G50C the figure was 0.508; with U13A C30A C31U A43C, 0.942. Regarding G12C C33U C46G U54A, the yeast fitness is ≤ 0.5. In the case of U13A U47C A69U, the yeast fitness was found to be 0.743. As for U13A C29U, the yeast fitness was 0.786. With U13C A21G C31G U47C the figure was 0.555; with U13A C30U C55G G58C, 0.56; with G12U G23A A36G G39A, ≤ 0.5. For U13A C22A C29A G41C G50C, the yeast fitness was ≤ 0.5.

With G12U G38A G52A G56C, the yeast fitness was ≤ 0.5. Consider U13A A20C A40U, for which the yeast fitness is ≤ 0.5.

With U13C A14C A45U C66U, the yeast fitness was ≤ 0.5. Take G12C G18C: the yeast fitness was 0.55.

In the case of G12C C29A A45U G56A, the yeast fitness is ≤ 0.5.

Turning to U13A C31G C46G A69C, the yeast fitness is ≤ 0.5. With U13A C66U G68C the figure was 0.51; with U13A C27G U59C, ≤ 0.5. G12C C30U A43G: the yeast fitness is 0.515. As for G12C U16A C60G C61U, the yeast fitness was ≤ 0.5. On to G12C C49A, for which the yeast fitness worked out at 0.562.

On to G12C C49U, for which the yeast fitness turned out to be 0.893. With U13A A20C C34U G50C A69U the figure was ≤ 0.5. In the case of U13A U28G G50C A57U C62A, the yeast fitness was 0.931.

Regarding G12C C46A, the yeast fitness came to 0.928. G12C C46U: the yeast fitness turned out to be 0.815. With U13C A14G C24G C49G A69G, the yeast fitness was ≤ 0.5. Turning to U13A C49U A65C, the yeast fitness is 0.624. With G12C U59G the figure was 0.79. As for U13A G23C A37C G38A, the yeast fitness stood at 0.554. Consider U13A G23C C27G C61A C62U, for which the yeast fitness is ≤ 0.5. For the variant U13C A20C C22U C60G, the yeast fitness is ≤ 0.5.

Take U13A C22G C31G C61A: the yeast fitness came out at 0.512. With U13A U28A C31U G39A A57G the figure was ≤ 0.5; with G12C U26A U35A, ≤ 0.5. Turning to G12C G41A C60G A65G, the yeast fitness was 0.519.

As for G12C U32C A37C A45G A57C, the yeast fitness was ≤ 0.5. With U13C A20G C46U U47A the figure was ≤ 0.5; with U13A C22G U32C A42C G48C C55G G63A G68C, ≤ 0.5; with G12C C62G, 0.739. As to U13C A15G G39A, the yeast fitness was found to be 0.593. As for G12C U19A C27G, the yeast fitness was determined as 0.692. Under U13C A36C C66U stands ≤ 0.5; under G12C U32G A40U A57U A65U, 0.568; under U13A G23A A36C G38A C61G, ≤ 0.5.

Take U13A C24U G51C: the yeast fitness is 0.542. For the variant U13A C29G C46G, the yeast fitness came to 0.583. Under U13A C27U U64C stands 0.937; under G12C G41C C60G, ≤ 0.5; under G12C G68A, 0.945. On to G12C U47A U54C, for which the yeast fitness came to 0.519. On to G12C U32G C33G G48C, for which the yeast fitness was ≤ 0.5. In the case of G12C C31G C49G C55G A69U, the yeast fitness came out at 0.527. Turning to G12C C29U, the yeast fitness stood at 0.85. Turning to G12C C29A, the yeast fitness was determined as 0.684. With U13A A14U C27G C46G the figure was 0.553; with U13C A15U C27U A69U, ≤ 0.5.

As for U13A G48C C55G C66A, the yeast fitness worked out at 0.584.

Take U13A C27U C31U: the yeast fitness amounted to 0.673. On to U13A A40G, for which the yeast fitness came out at 0.733.

In the case of U13A A40C, the yeast fitness is 0.789. Under G12U C60G stands ≤ 0.5; under G12C C62G C66U, ≤ 0.5.

Consider U13C A14G A45G, for which the yeast fitness is ≤ 0.5. On to G12C G58C C60A A65C, for which the yeast fitness was ≤ 0.5. G12C U13C C22U A43C G68C: the yeast fitness was ≤ 0.5. In the case of U13A A57U U64G A65G, the yeast fitness was ≤ 0.5.

For G12C C31U G68C, the yeast fitness amounted to 0.505.

For U13A C34G G50A C60G C61U, the yeast fitness is ≤ 0.5. In the case of U13A U19A C24G C27U C33G G52C, the yeast fitness is ≤ 0.5. For the variant U13A G50C A70U, the yeast fitness is ≤ 0.5. Under U13A G18A A69U stands 0.618; under G12C U28A, 1.04; under G12C C30A A42G, 0.562. Under G12U U54C stands 0.59. With U13C A21C G50A the figure was 0.509. As for U13A G48A, the yeast fitness is 1.03. Take G12C C29U G51A G56A G63C: the yeast fitness is 0.574.

U13A U28A U47G: the yeast fitness was 0.528. For G12C C49U U53C C60G, the yeast fitness is ≤ 0.5. Take U13A A45G G58C A69U A70U: the yeast fitness amounted to 0.603.

In the case of U13C A43U G56A, the yeast fitness is 0.797. With G12C G17A C46G C66A, the yeast fitness was ≤ 0.5.

For the variant G12C C29G G48C, the yeast fitness is ≤ 0.5. Turning to U13A C30U A45C, the yeast fitness came to 0.611. G12C C31G G51A C55G A57G G68C: the yeast fitness was ≤ 0.5. Consider U13A A40C U53A, for which the yeast fitness was determined as 0.53. For U13C A15G, the yeast fitness was 0.903. For U13A A15G U47A U64G, the yeast fitness is ≤ 0.5. Regarding U13C A15G A21G U47G A65C, the yeast fitness was ≤ 0.5. Take G12C U13C U16A C29G G44C C49G A57C: the yeast fitness is ≤ 0.5. On to U13A G50U G68C, for which the yeast fitness stood at 0.515. For G12C G39C G68C, the yeast fitness is ≤ 0.5. Take G12C C55G C66U: the yeast fitness is ≤ 0.5. With G12C U16C A42C C49U the figure was 0.594; with U13C A15C C22U C34A C66A, ≤ 0.5; with U13A C27G A42U, 0.671.

On to U13A C49U U54C C62U G68C, for which the yeast fitness was ≤ 0.5.

Take U13A C31U A40U: the yeast fitness is 1.04. On to U13C A36C U47C G67U, for which the yeast fitness was ≤ 0.5. In the case of U13A C27U A37C C61U, the yeast fitness was ≤ 0.5.

On to U13A C66U, for which the yeast fitness is 0.857. For the variant U13A C24G G25A C31U, the yeast fitness was ≤ 0.5.

Consider U13A G52A C55U, for which the yeast fitness is ≤ 0.5.

Consider U13A C33A A36U A70C, for which the yeast fitness is 0.518. For the variant U13A A40G A42G A57C C66U, the yeast fitness is 0.522. In the case of U13A G25C, the yeast fitness came out at 1.04.

Turning to U13A C33G A37G, the yeast fitness is ≤ 0.5. For G12C U32C A65G, the yeast fitness amounted to 0.569. U13C A43U C66U: the yeast fitness came to 0.705. In the case of U13A A15G C27U C62A G63A A70C, the yeast fitness was ≤ 0.5. With G12C G50A the figure was 0.736; with G12C G50U, 0.836.
